Calls of active or inactive are those of the source. The rule behind the calls is not given here.
Columns and labels:
PBMC [1] = test: Immunomodulatory activity in human PBMC assessed as induction of TNFalpha at 50 ug/ml after 24 hrs; format: functional, cell-based
Procedure, shortened: (§1)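 Human PBMCs plated at 5 × 10^6 cells/mL; compounds dissolved in PBS added at various concentrations, 37 °C for 24 h. Supernatant cytokines/chemokines quantified with human Luminex multiplex kit.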

PBMC [2] = test: Immunomodulatory activity in human PBMC assessed as induction of IFNalpha at 50 ug/ml after 24 hrs; format: functional, cell-based; procedure, shortened: as §1
PBMC [3] = test: Immunomodulatory activity in human PBMC assessed as induction of MIP1alpha at 50 ug/ml after 24 hrs; format: functional, cell-based; procedure, shortened: as §1
PBMC [4] = test: Immunomodulatory activity in human PBMC assessed as induction of MIP1beta at 50 ug/ml after 24 hrs; format: functional, cell-based; procedure, shortened: as §1
PBMC [5] = test: Immunomodulatory activity in human PBMC assessed as induction of IP10 at 50 ug/ml after 24 hrs; format: functional, cell-based; procedure, shortened: as §1
Homo sapiens [6] = organism: Homo sapiens; test: Immunostimulatory activity in human mDC assessed as induction of IFNalpha at 100 ug/ml after 24 hrs; format: functional
Procedure, shortened: (§2)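 Human mDCs isolated from PBMCs by CD19+ B-cell depletion then BDCA1 positive selection; plated at 1 × 10^6 cells/mL, compounds in PBS, 37 °C for 24 h; supernatant cytokines by human Luminex multiplex. Representative of four independent experiments.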

Homo sapiens [7] = organism: Homo sapiens; test: Immunostimulatory activity in human mDC assessed as induction of IP10 at 100 ug/ml after 24 hrs; format: functional; procedure, shortened: as §2
Homo sapiens [8] = organism: Homo sapiens; test: Immunostimulatory activity in human mDC assessed as induction of IL12 at 100 ug/ml after 24 hrs; format: functional; procedure, shortened: as §2
Homo sapiens [9] = organism: Homo sapiens; test: Immunostimulatory activity in human mDC assessed as induction of TNFalpha at 100 ug/ml after 24 hrs; format: functional; procedure, shortened: as §2
Mus musculus = test: Immunomodulatory activity in C57BL/6 mouse assessed as induction of IL12 release at 25 mg/kg, sc after 2 hrs by ELISA; format: functional, organism-based; parameters: dose 25 mg/kg
Procedure, shortened: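 Female C57BL/6 wild-type mice, 5–8 weeks old, n=3; compounds given subcutaneously at 10 or 25 mg/kg. Retro-orbital blood at 2 h; serum cytokines by mouse Luminex multiplex or IL-12 ELISA.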

SMILES	Activity (PBMC [1]) [pg/mL]	Activity (PBMC [2]) [pg/mL]	Activity (PBMC [3]) [pg/mL]	Activity (PBMC [4]) [pg/mL]	Activity (PBMC [5]) [pg/mL]	Activity (Homo sapiens [6])	Activity (Homo sapiens [7])	Activity (Homo sapiens [8])	Activity (Homo sapiens [9])	Activity (Mus musculus)
Nc1ccn([C@@H]2O[C@H](COP(=O)(S)O[C@H]3[C@@H](O)[C@H](n4cnc5c(N)ncnc54)O[C@@H]3COP(=O)(S)O[C@H]3[C@@H](O)[C@H](n4ccc5c(=O)[nH]c(N)nc54)O[C@@H]3COP(=O)(S)O[C@H]3[C@@H](O)[C@H](n4ccc(=O)[nH]c4=O)O[C@@H]3COP(=O)(S)O[C@H]3[C@@H](O)[C@H](n4ccc5c(=O)[nH]c(N)nc54)O[C@@H]3COP(=O)(S)O[C@H]3[C@@H](O)[C@H](n4cnc5c(N)ncnc54)O[C@@H]3COP(=O)(S)O[C@H]3[C@@H](O)[C@H](n4cnc5c(N)ncnc54)O[C@@H]3CO)[C@@H](OP(=O)(S)OC[C@H]3O[C@@H](n4ccc5c(=O)[nH]c(N)nc54)[C@H](O)[C@@H]3OP(=O)(S)OC[C@H]3O[C@@H](n4cnc5c(N)ncnc54)[C@H](O)[C@@H]3OP(=O)(S)OC[C@H]3O[C@@H](n4ccc(=O)[nH]c4=O)[C@H](O)[C@@H]3OP(=O)(S)OC[C@H]3O[C@@H](n4ccc(=O)[nH]c4=O)[C@H](O)[C@@H]3OP(=O)(S)OCC(O)COP(=O)(S)O[C@H]3[C@@H](O)[C@H](n4ccc(=O)[nH]c4=O)O[C@@H]3COP(=O)(S)O[C@H]3[C@@H](O)[C@H](n4ccc(=O)[nH]c4=O)O[C@@H]3COP(=O)(S)O[C@H]3[C@@H](O)[C@H](n4cnc5c(N)ncnc54)O[C@@H]3COP(=O)(S)O[C@H]3[C@@H](O)[C@H](n4ccc5c(=O)[nH]c(N)nc54)O[C@@H]3COP(=O)(S)O[C@H]3[C@@H](O)[C@H](n4ccc(N)nc4=O)O[C@@H]3COP(=O)(S)O[C@H]3[C@@H](O)[C@H](n4cnc5c(N)ncnc54)O[C@@H]3COP(=O)(S)O[C@H]3[C@@H](O)[C@H](n4ccc5c(=O)[nH]c(N)nc54)O[C@@H]3COP(=O)(S)O[C@H]3[C@@H](O)[C@H](n4ccc(=O)[nH]c4=O)O[C@@H]3COP(=O)(S)O[C@H]3[C@@H](O)[C@H](n4ccc5c(=O)[nH]c(N)nc54)O[C@@H]3COP(=O)(S)O[C@H]3[C@@H](O)[C@H](n4cnc5c(N)ncnc54)O[C@@H]3COP(=O)(S)O[C@H]3[C@@H](O)[C@H](n4cnc5c(N)ncnc54)O[C@@H]3CO)[C@H]2O)c(=O)n1 (stereo partly drawn)	18	121	3090	6680	55	Active	Active	Active	Active	Active
Nc1ccn([C@@H]2O[C@H](COP(=O)(S)O[C@H]3[C@@H](O)[C@H](n4cnc5c(=O)[nH]c(N)nc54)O[C@@H]3COP(=O)(S)O[C@H]3[C@@H](O)[C@H](n4ccc(=O)[nH]c4=O)O[C@@H]3COP(=O)(S)OCCCO)[C@@H](OP(=O)(S)OC[C@H]3O[C@@H](n4ccc(=O)[nH]c4=O)[C@H](O)[C@@H]3OP(=O)(S)OC[C@H]3O[C@@H](n4cnc5c(=O)[nH]c(N)nc54)[C@H](O)[C@@H]3OP(=O)(S)OC[C@H]3O[C@@H](n4ccc(N)nc4=O)[C@H](O)[C@@H]3OP(=O)(S)OC[C@H]3O[C@@H](n4ccc(=O)[nH]c4=O)[C@H](O)[C@@H]3OP(=O)(S)OC[C@H]3O[C@@H](n4ccc(=O)[nH]c4=O)[C@H](O)[C@@H]3OP(=O)(S)OC[C@H]3O[C@@H](n4cnc5c(=O)[nH]c(N)nc54)[C@H](O)[C@@H]3OP(=O)(S)OC[C@H]3O[C@@H](n4ccc(=O)[nH]c4=O)[C@H](O)[C@@H]3OP(=O)(S)OC[C@H]3O[C@@H](n4cnc5c(=O)[nH]c(N)nc54)[C@H](O)[C@@H]3OP(=O)(S)OCC(O)COP(=O)(S)O[C@H]3[C@@H](O)[C@H](n4cnc5c(=O)[nH]c(N)nc54)O[C@@H]3COP(=O)(S)O[C@H]3[C@@H](O)[C@H](n4ccc(=O)[nH]c4=O)O[C@@H]3COP(=O)(S)O[C@H]3[C@@H](O)[C@H](n4cnc5c(=O)[nH]c(N)nc54)O[C@@H]3COP(=O)(S)O[C@H]3[C@@H](O)[C@H](n4ccc(=O)[nH]c4=O)O[C@@H]3COP(=O)(S)O[C@H]3[C@@H](O)[C@H](n4ccc(=O)[nH]c4=O)O[C@@H]3COP(=O)(S)O[C@H]3[C@@H](O)[C@H](n4ccc(N)nc4=O)O[C@@H]3COP(=O)(S)O[C@H]3[C@@H](O)[C@H](n4cnc5c(=O)[nH]c(N)nc54)O[C@@H]3COP(=O)(S)O[C@H]3[C@@H](O)[C@H](n4ccc(=O)[nH]c4=O)O[C@@H]3COP(=O)(S)O[C@H]3[C@@H](O)[C@H](n4ccc(N)nc4=O)O[C@@H]3COP(=O)(S)O[C@H]3[C@@H](O)[C@H](n4cnc5c(=O)[nH]c(N)nc54)O[C@@H]3COP(=O)(S)O[C@H]3[C@@H](O)[C@H](n4ccc(=O)[nH]c4=O)O[C@@H]3COP(=O)(S)OCCCO)[C@H]2O)c(=O)n1 (stereo partly drawn)	541	56	4760	5730	24	Active	Active	Active	Active	
Nc1ccn([C@@H]2O[C@H](COP(O)(=S)O[C@H]3[C@@H](O)[C@H](n4ccc(=O)[nH]c4=O)O[C@@H]3COP(O)(=S)O[C@H]3[C@@H](O)[C@H](n4ccc(=O)[nH]c4=O)O[C@@H]3COP(O)(=S)O[C@H]3[C@@H](O)[C@H](n4ccc(N)nc4=O)O[C@@H]3COP(O)(=S)O[C@H]3[C@@H](O)[C@H](n4ccc5c(=O)[nH]c(N)nc54)O[C@@H]3COP(O)(=S)O[C@H]3[C@@H](O)[C@H](n4ccc(=O)[nH]c4=O)O[C@@H]3COP(O)(=S)O[C@H]3[C@@H](O)[C@H](n4ccc(N)nc4=O)O[C@@H]3COP(O)(=S)O[C@H]3[C@@H](O)[C@H](n4ccc5c(=O)[nH]c(N)nc54)O[C@@H]3COP(O)(=S)O[C@H]3[C@@H](O)[C@H](n4ccc(=O)[nH]c4=O)O[C@@H]3CO)[C@@H](OP(O)(=S)OC[C@H]3O[C@@H](n4ccc(=O)[nH]c4=O)[C@H](O)[C@@H]3OP(O)(=S)OC[C@H]3O[C@@H](n4ccc5c(=O)[nH]c(N)nc54)[C@H](O)[C@@H]3OP(O)(=S)OCC(O)COP(O)(=S)O[C@H]3[C@@H](O)[C@H](n4ccc5c(=O)[nH]c(N)nc54)O[C@@H]3COP(O)(=S)O[C@H]3[C@@H](O)[C@H](n4ccc(=O)[nH]c4=O)O[C@@H]3COP(O)(=S)O[C@H]3[C@@H](O)[C@H](n4ccc(N)nc4=O)O[C@@H]3COP(O)(=S)O[C@H]3[C@@H](O)[C@H](n4ccc(=O)[nH]c4=O)O[C@@H]3COP(O)(=S)O[C@H]3[C@@H](O)[C@H](n4ccc(=O)[nH]c4=O)O[C@@H]3COP(O)(=S)O[C@H]3[C@@H](O)[C@H](n4ccc(N)nc4=O)O[C@@H]3COP(O)(=S)O[C@H]3[C@@H](O)[C@H](n4ccc5c(=O)[nH]c(N)nc54)O[C@@H]3COP(O)(=S)O[C@H]3[C@@H](O)[C@H](n4ccc(=O)[nH]c4=O)O[C@@H]3COP(O)(=S)O[C@H]3[C@@H](O)[C@H](n4ccc(N)nc4=O)O[C@@H]3COP(O)(=S)O[C@H]3[C@@H](O)[C@H](n4ccc5c(=O)[nH]c(N)nc54)O[C@@H]3COP(O)(=S)O[C@H]3[C@@H](O)[C@H](n4ccc(=O)[nH]c4=O)O[C@@H]3CO)[C@H]2O)c(=O)n1 (stereo partly drawn)	688	373	15500	27600	167	Active	Active	Active	Active	Active
Nc1ncnc2c1ncn2[C@@H]1O[C@H](CO)[C@@H](OP(=O)(S)OC[C@H]2O[C@@H](n3cnc4c(N)ncnc43)[C@H](O)[C@@H]2OP(=O)(S)OC[C@H]2O[C@@H](n3cnc4c(N)ncnc43)[C@H](O)[C@@H]2OP(=O)(S)OC[C@H]2O[C@@H](n3cnc4c(N)ncnc43)[C@H](O)[C@@H]2OP(=O)(S)OC[C@H]2O[C@@H](n3cnc4c(N)ncnc43)[C@H](O)[C@@H]2OP(=O)(S)OC[C@H]2O[C@@H](n3cnc4c(N)ncnc43)[C@H](O)[C@@H]2OP(=O)(S)OC[C@H]2O[C@@H](n3cnc4c(N)ncnc43)[C@H](O)[C@@H]2OP(=O)(S)OC[C@H]2O[C@@H](n3cnc4c(N)ncnc43)[C@H](O)[C@@H]2OP(=O)(S)OC[C@H]2O[C@@H](n3cnc4c(N)ncnc43)[C@H](O)[C@@H]2OP(=O)(S)OC[C@H]2O[C@@H](n3cnc4c(N)ncnc43)[C@H](O)[C@@H]2OP(=O)(S)OC[C@H]2O[C@@H](n3cnc4c(N)ncnc43)[C@H](O)[C@@H]2OP(=O)(S)OCC(O)COP(=O)(S)O[C@H]2[C@@H](O)[C@H](n3cnc4c(N)ncnc43)O[C@@H]2COP(=O)(S)O[C@H]2[C@@H](O)[C@H](n3cnc4c(N)ncnc43)O[C@@H]2COP(=O)(S)O[C@H]2[C@@H](O)[C@H](n3cnc4c(N)ncnc43)O[C@@H]2COP(=O)(S)O[C@H]2[C@@H](O)[C@H](n3cnc4c(N)ncnc43)O[C@@H]2COP(=O)(S)O[C@H]2[C@@H](O)[C@H](n3cnc4c(N)ncnc43)O[C@@H]2COP(=O)(S)O[C@H]2[C@@H](O)[C@H](n3cnc4c(N)ncnc43)O[C@@H]2COP(=O)(S)O[C@H]2[C@@H](O)[C@H](n3cnc4c(N)ncnc43)O[C@@H]2COP(=O)(S)O[C@H]2[C@@H](O)[C@H](n3cnc4c(N)ncnc43)O[C@@H]2COP(=O)(S)O[C@H]2[C@@H](O)[C@H](n3cnc4c(N)ncnc43)O[C@@H]2COP(=O)(S)O[C@H]2[C@@H](O)[C@H](n3cnc4c(N)ncnc43)O[C@@H]2COP(=O)(S)O[C@H]2[C@@H](O)[C@H](n3cnc4c(N)ncnc43)O[C@@H]2CO)[C@H]1O (stereo partly drawn)	0	12	43	83	4	inactive	inactive	inactive	inactive	
